Source: ChEMBL document CHEMBL3992522, “Antileishmanial Activity of Pyrazolopyridine Derivatives and Their Potential as an Adjunct Therapy with Miltefosine” (J Med Chem, 2017)

Columns and labels:
[1] = system: Leishmania donovani; assay: Antileishmanial activity against Leishmania donovani MHOM/IN/80/DD8 promastigote forms harboring luciferase gene at 50 uM up to 72 hrs by MTT assay relative to control; format: functional; details: MHOM/IN/80/DD8, 72 h
[2] = system: Leishmania donovani; assay: Antileishmanial activity against Leishmania donovani MHOM/IN/80/DD8 promastigote forms harboring luciferase gene at 25 uM after 72 hrs by Steady-Glo reagent based luminescence assay relative to control; format: functional; details: MHOM/IN/80/DD8, 72 h, read-out: GI
Method in brief: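 Exponential-phase Dd8-Luc promastigotes at 1×10^6/mL in M199 with 10% FBS, 24 °C, given 50 and 25 µM for 72 h. Vehicle 0.1% DMSO. Steady-Glo added 1:1, luminescence (RLU) read. IC50 from four-parameter Hill regression, derived only where inhibition exceeded 90%. Means of at least three independent experiments.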

[3] = Tmax in Swiss mouse at 50 mg/kg, po by LC-MS/MS analysis; format: ADME, organism-based; details: in vivo

COc1ccc(C2C3=C(CCC3=O)Nc3c2c(-c2c[nH]c4ccccc24)nn3-c2ccc(Cl)c(Cl)c2)cc1OC (stereo not drawn)
inhibition at 50 µM [1]: > 95% | inhibition of growth at 25 µM [2]: 91.7% | Tmax [3]: 1.75 h
